# Legend:
# Hepatitis B virus [1] = test: Antiviral activity against Hepatitis B virus infected in human HepG2(2.2.15) cells assessed as inhibition of viral surface antigen secretion by ELISA; assay type: functional, organism-based
# Outline: (§1)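 HepG 2.2.15 cells in RPMI-1640 with 10% fetal calf serum at 37 °C, 5% CO2. Compounds dissolved in DMSO, culture DMSO below 2.5 μL/mL. Secreted HBeAg and HBsAg measured by ELISA. IC50 values are means of at least two experiments.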
# Hepatitis B virus [2] = test: Antiviral activity against Hepatitis B virus infected in human HepG2(2.2.15) cells assessed as inhibition of viral e antigen secretion by ELISA; assay type: functional, organism-based; outline: as §1
# Hepatitis B virus [3] = test: Antiviral activity against Hepatitis B virus infected in human HepG2(2.2.15) cells assessed as inhibition of viral DNA replication by PCR analysis; assay type: functional, organism-based
# Outline: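 HepG 2.2.15 cells grown in RPMI-1640 with 10% fetal calf serum, […] and penicillin/streptomycin at 37 °C, 5% CO2. Compounds added in DMSO, kept below 2.5 μL/mL. HBV DNA quantified by SYBR Green real-time PCR with HBV-specific primers spanning 541–591 bp. IC50 values are means of at least two experiments.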
# [4] = Selectivity index, ratio of CC50 for human HepG2(2.2.15) cells to IC50 for Hepatitis B virus infected in human HepG2(2.2.15) cells assessed as inhibition of viral surface antigen secretion; assay type: functional
# Outline: (§2)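 SI calculated as CC50 (MTT, HepG 2.2.15) divided by IC50 for the named read-out (HBV DNA by real-time PCR, or HBeAg or HBsAg secretion by ELISA), in the same cell line.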
# [5] = Selectivity index, ratio of CC50 for human HepG2(2.2.15) cells to IC50 for Hepatitis B virus infected in human HepG2(2.2.15) cells assessed as inhibition of viral DNA replication; assay type: functional; outline: as §2
# [6] = Cytotoxicity against human HepG2(2.2.15) cells by modified-MTT assay; assay type: cell-based
# Outline: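 HepG 2.2.15 cells in RPMI-1640 with 10% fetal calf serum at 37 °C, 5% CO2. Compounds in DMSO, final DMSO below 2.5 μL/mL. Viability read by modified MTT method. CC50 is the mean of at least two experiments.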
# [7] = Selectivity index, ratio of CC50 for human HepG2(2.2.15) cells to IC50 for Hepatitis B virus infected in human HepG2(2.2.15) cells assessed as inhibition of viral e antigen secretion; assay type: functional; outline: as §2
# Mus musculus [8] = test: Acute toxicity in Kunming mouse assessed as change in body weight at 50 mg/kg, po administered as single dose measured on day 14 (Rvb =28.5 g); assay type: organism-based; parameters: dose 50 mg/kg, route oral; conditions: in vivo
# Mus musculus [9] = test: Acute toxicity in Kunming mouse assessed as change in body weight at 1250 mg/kg, po administered as single dose measured on day 7 (Rvb =26.3 g); assay type: organism-based; parameters: dose 1250 mg/kg, route oral; conditions: in vivo
# Nucleic Acid [10] = test: Increase of enhancer 1 transcriptional activity in HBV infected in human HepG2(2.2.15) cells transfected with pGL3 at 10 uM after 3 days by luciferase reporter gene assay relative to mock-treated control; assay type: cell-based; conditions: Hepatitis B virus
# Outline: (§3)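 HepG 2 cells transiently transfected by Lipofectamine 2000 with HBV promoter/enhancer firefly luciferase reporters in pGL3, with phRL-CMV Renilla luciferase as internal control. Cells split 24 h after transfection and cultured 3 days, then treated at 10 μM for 3 days. Dual-luciferase read-out in triplicate. Fold activity = treated/mock-treated activity.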
# Mus musculus [11] = test: Acute toxicity in Kunming mouse assessed as mortality at 50 mg/kg, po administered as single dose measured up to 14 days; assay type: organism-based; parameters: dose 50 mg/kg, route oral; conditions: in vivo, 336 h
# Mus musculus [12] = test: Acute toxicity in Kunming mouse assessed as change in body weight at 250 mg/kg, po administered as single dose measured on day 14 (Rvb =28.5 g); assay type: organism-based; parameters: dose 250 mg/kg, route oral; conditions: in vivo
# Mus musculus [13] = test: Acute toxicity in po dosed Kunming mouse; assay type: organism-based; conditions: in vivo
# Mus musculus [14] = test: Acute toxicity in Kunming mouse assessed as change in body weight at 1250 mg/kg, po administered as single dose measured on day 14 (Rvb =28.5 g); assay type: organism-based; parameters: dose 1250 mg/kg, route oral; conditions: in vivo
# Nucleic Acid [15] = test: Inhibition of X promoter transcriptional activity in HBV infected in human HepG2(2.2.15) cells transfected with pGL3 at 10 uM after 3 days by luciferase reporter gene assay relative to mock-treated control; assay type: cell-based; conditions: Hepatitis B virus; outline: as §3
# [16] = Cytotoxicity against human HepG2(2.2.15) cells assessed as cell viability at 10 uM after 72 hrs by MTT assay; assay type: cell-based; conditions: hepg2 2.2.15, 72 h
# Outline: (§4)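 Cell viability measured by MTT under the 10 μM luciferase reporter treatment conditions, at 48 h and 72 h.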
# Mus musculus [17] = test: Acute toxicity in Kunming mouse assessed as change in body weight at 250 mg/kg, po administered as single dose measured on day 7 (Rvb =26.3 g); assay type: organism-based; parameters: dose 250 mg/kg, route oral; conditions: in vivo
# [18] = Cytotoxicity against human HepG2(2.2.15) cells assessed as cell viability at 10 uM after 48 hrs by MTT assay; assay type: cell-based; conditions: hepg2 2.2.15, 48 h; outline: as §4
# Mus musculus [19] = test: Acute toxicity in Kunming mouse assessed as mortality at 1250 mg/kg, po administered as single dose measured up to 14 days; assay type: organism-based; parameters: dose 1250 mg/kg, route oral; conditions: in vivo, 336 h
# Mus musculus [20] = test: Acute toxicity in Kunming mouse assessed as abnormality at 50 to 1250 mg/kg, po administered as single dose measured up to 14 days; assay type: organism-based; parameters: dose 50-1250 mg/kg, route oral; conditions: in vivo, 336 h
# Mus musculus [21] = test: Acute toxicity in Kunming mouse assessed as change in body weight at 50 mg/kg, po administered as single dose measured on day 7 (Rvb =26.3 g); assay type: organism-based; parameters: dose 50 mg/kg, route oral; conditions: in vivo
# Mus musculus [22] = test: Acute toxicity in Kunming mouse assessed as mortality at 250 mg/kg, po administered as single dose measured up to 14 days; assay type: organism-based; parameters: dose 250 mg/kg, route oral; conditions: in vivo, 336 h
Structure (SMILES),IC50 (Hepatitis B virus [1]),IC50 (Hepatitis B virus [2]),IC50 (Hepatitis B virus [3]),Ratio CC50/IC50 [4],Ratio CC50/IC50 [5],CC50 [6],Ratio CC50/IC50 [7],further results
CC(=O)[C@]1(O)CC[C@@]2(O)[C@]1(C)[C@H](OC(=O)/C=C(\C)C(C)C)C[C@@H]1[C@@]3(C)CC[C@H](OC(=O)/C=C/c4cccc(Br)c4)CC3=CC[C@]12O,14.4 µM,12.5 µM,4.42 µM,29.9,97,429 µM,34.4,
CC(=O)[C@]1(O)CC[C@@]2(O)[C@]1(C)[C@H](OC(=O)/C=C(\C)C(C)C)C[C@@H]1[C@@]3(C)CC[C@H](OC(=O)/C=C/c4ccc(F)c(F)c4F)CC3=CC[C@]12O,< 5.58 µM,14 µM,2.83 µM,>71.1,140.2,397 µM,28.3,
CC(=O)[C@]1(O)CC[C@@]2(O)[C@]1(C)[C@H](OC(=O)/C=C(\C)C(C)C)C[C@@H]1[C@@]3(C)CC[C@H](OC(=O)/C=C/c4cc(F)cc(F)c4)CC3=CC[C@]12O,20.3 µM,90.7 µM,18.6 µM,>66,>72,> 1340 µM,>14.8,
CC(=O)[C@]1(O)CC[C@@]2(O)[C@]1(C)[C@H](OC(=O)/C=C(\C)C(C)C)C[C@@H]1[C@@]3(C)CC[C@H](OC(=O)/C=C/c4ccc(Cl)cc4Cl)CC3=CC[C@]12O,216 µM,1180 µM,14.5 µM,>8.8,>130.3,> 1890 µM,>1.6,
CCOc1ccccc1/C=C/C(=O)O[C@H]1CC[C@@]2(C)C(=CC[C@]3(O)[C@@H]2C[C@@H](OC(=O)/C=C(\C)C(C)C)[C@@]2(C)[C@]3(O)CC[C@@]2(O)C(C)=O)C1,40.6 µM,404 µM,12 µM,>42.6,>143.8,> 1730 µM,>4.3,
CC(=O)[C@]1(O)CC[C@@]2(O)[C@]1(C)[C@H](OC(=O)/C=C(\C)C(C)C)C[C@@H]1[C@@]3(C)CC[C@H](OC(=O)/C=C/c4ccc(F)c(F)c4)CC3=CC[C@]12O,15.6 µM,69.2 µM,4.66 µM,>82.7,>277,> 1290 µM,>18.7,
CC(=O)[C@]1(O)CC[C@@]2(O)[C@]1(C)[C@H](OC(=O)/C=C(\C)C(C)C)C[C@@H]1[C@@]3(C)CC[C@H](OC(=O)/C=C/c4cccc([N+](=O)[O-])c4)CC3=CC[C@]12O,50.3 µM,207 µM,56.7 µM,>31.7,>28.1,> 1590 µM,>7.7,
COc1ccc(/C=C/C(=O)O[C@H]2CC[C@@]3(C)C(=CC[C@]4(O)[C@@H]3C[C@@H](OC(=O)/C=C(\C)C(C)C)[C@@]3(C)[C@]4(O)CC[C@@]3(O)C(C)=O)C2)c(OC)c1OC,12.4 µM,28 µM,21.1 µM,>125,>73.5,> 1550 µM,>55.3,
CC(=O)[C@]1(O)CC[C@@]2(O)[C@]1(C)[C@H](OC(=O)/C=C(\C)C(C)C)C[C@@H]1[C@@]3(C)CC[C@H](OC(=O)/C=C/c4ccccc4[N+](=O)[O-])CC3=CC[C@]12O,37 µM,52.7 µM,21.7 µM,>41.9,>71.4,> 1550 µM,>29.4,
COc1ccccc1/C=C/C(=O)O[C@H]1CC[C@@]2(C)C(=CC[C@]3(O)[C@@H]2C[C@@H](OC(=O)/C=C(\C)C(C)C)[C@@]2(C)[C@]3(O)CC[C@@]2(O)C(C)=O)C1,64 µM,753 µM,7.3 µM,>36.9,>324.1,> 2370 µM,>3.1,
CC(=O)[C@]1(O)CC[C@@]2(O)[C@]1(C)[C@H](OC(=O)/C=C(\C)C(C)C)C[C@@H]1[C@@]3(C)CC[C@H](OC(=O)/C=C/c4ccc(C=O)cc4)CC3=CC[C@]12O,23.5 µM,19.2 µM,6.34 µM,1.7,6.3,40.2 µM,2.1,
CC(=O)[C@]1(O)CC[C@@]2(O)[C@]1(C)[C@H](OC(=O)/C=C(\C)C(C)C)C[C@@H]1[C@@]3(C)CC[C@H](OC(=O)/C=C/c4ccccc4Cl)CC3=CC[C@]12O,28.4 µM,550 µM,22.9 µM,>40.4,>50.1,> 1150 µM,>2.1,
COc1cc(/C=C/C(=O)O[C@H]2CC[C@@]3(C)C(=CC[C@]4(O)[C@@H]3C[C@@H](OC(=O)/C=C(\C)C(C)C)[C@@]3(C)[C@]4(O)CC[C@@]3(O)C(C)=O)C2)cc(OC)c1OC,5.52 µM,5.52 µM,2.44 µM,>330,>746.6,> 1820 µM,>330,Activity (Mus musculus [8]): 28.9%; Activity (Mus musculus [9]): 26.5%; fold change (FC) (Nucleic Acid [10]): 9.4; Activity (Mus musculus [11]): Non-toxic; Activity (Mus musculus [12]): 29.8%; LD50 (Mus musculus [13]): 1250 mg/kg; Activity (Mus musculus [14]): 28.8%; fold change (FC) (Nucleic Acid [15]): 5.6; Activity [16]: 85.6%; Activity (Mus musculus [17]): 27.3%; Activity [18]: 97.4%; Activity (Mus musculus [19]): Non-toxic; Activity (Mus musculus [20]): Non-toxic; Activity (Mus musculus [21]): 26.7%; Activity (Mus musculus [22]): Non-toxic

# Source: ChEMBL document CHEMBL2046311, “Design, synthesis, and molecular hybrids of caudatin and cinnamic acids as novel anti-hepatitis B virus agents” (Eur J Med Chem, 2012)
